# Experimental data reported in ChEMBL document CHEMBL3351257, “Total syntheses of parthenolide and its analogues with macrocyclic stereocontrol” (J Med Chem, 2014).
# Columns and labels:
# Assay type in all cases: functional, cell-based
# [1] = Cytotoxicity against human SUM159 cells assessed as cell viability after 72 hrs by CCK cell proliferation assay; conditions: SUM-159-PT
# Method in brief: (§1)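 Cells plated at 3,000–5,000 per well; dosing began 24 h after plating, using a rising concentration series. After 72 h, cell counting kit reagent added and incubation continued 1–4 h. Viable cells read as OD at 450 nm. Inhibition rate = (1 − OD treated/OD control) × 100%. Wells in triplicate, each compound tested three times; IC50 is the mean of three independent experiments.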
# C6 = assay: Cytotoxicity against rat C6 cells assessed as cell viability after 72 hrs by CCK cell proliferation assay; conditions: C6, 72 h; method in brief: as §1
# MCF7 = assay: Cytotoxicity against human MCF7 cells assessed as cell viability after 72 hrs by CCK cell proliferation assay; conditions: MCF7, 72 h; method in brief: as §1
# [2] = Cytotoxicity against human HL60 cells assessed as cell viability after 72 hrs by CCK cell proliferation assay; conditions: HL-60, 72 h; method in brief: as §1
SMILES,IC50 [1] [µM],IC50 (C6) [µM],IC50 (MCF7) [µM],IC50 [2] [µM]
C=C1C(=O)O[C@H]2[C@@H]1CC/C(C)=C/CC[C@@]1(C)O[C@@H]21,12.3,24,17.6,2.9
C=C1C(=O)O[C@H]2[C@H]1CC/C(C)=C\CC[C@@]1(C)O[C@@H]21,7.7,3.9,5.9,1.2
C=C1C(=O)O[C@@H]2C3O[C@]3(C)CC/C=C(\C)CC[C@@H]12 (stereo partly specified),10.3,6.6,6.9,2.5
C=C1C(=O)O[C@H]2[C@@H]1CC/C(C)=C\CC[C@@]1(C)O[C@@H]21,3.5,41.8,13,4.2
